Measured values from ChEMBL document CHEMBL5058577, “EUbOPEN Chemogenomics Library 2 (Multiplex)” (2022).

Test system: U2OS
Test: Multiplex assay against U2OS
Format: toxicity, cell-based
Settings: human
Procedure, shortened: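 Four dyes were applied at seeding to live cells: Hoechst33342, BioTracker Green Microtubule Cytoskeleton Dye, MitoTracker Red and Annexin V Alexa Fluor 680. Imaging after compound addition used a CQ1 microscope at 37°C and 5% CO2. CellPathfinder machine-learning gating then sorted cells into Hoechst high-intensity objects or normal cells, normal cells into healthy, pyknosed or fragmented nuclei, and pyknosed cells into mitotic or apoptotic, with tubulin, mitochondrial-mass and membrane-permeability phenotypes given as per cents of healthy-nucleus cells.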

[1] = 12 h, 1 µM, compound concentration 1 uM, replicate 1
[2] = 12 h, 1 µM, compound concentration 1 uM, replicate 2
[3] = 12 h, 10 µM, compound concentration 10 uM, replicate 1
[4] = 12 h, 10 µM, compound concentration 10 uM, replicate 2
[5] = 24 h, 1 µM, compound concentration 1 uM, replicate 1
[6] = 24 h, 1 µM, compound concentration 1 uM, replicate 2
[7] = 24 h, 10 µM, compound concentration 10 uM, replicate 1
[8] = 24 h, 10 µM, compound concentration 10 uM, replicate 2
[9] = 48 h, 1 µM, compound concentration 1 uM, replicate 1
[10] = 48 h, 1 µM, compound concentration 1 uM, replicate 2
[11] = 48 h, 10 µM, compound concentration 10 uM, replicate 1
[12] = 48 h, 10 µM, compound concentration 10 uM, replicate 2

SMILES: CN(C)CCCc1cc(C(=O)Nc2ccc(-c3ccncc3)cc2)ccc1O.Cl.Cl
- Population Apoptotic (%) [1]: 89%
- Population Fragmented Nuclei (%) [1]: 29%
- Population Healthy Nuclei (%) [1]: 60%
- Population Hoechst High Intensity Objects (%) [1]: 2%
- Population Membrane Permeable-Phenotype (%) [1]: 6%
- Population Mitochondria Different-Phenotype (%) [1]: 0%
- Population Mitotic Cells (%) [1]: 10%
- Population Normal (%) [1]: 97%
- Population Pyknosed Nuclei (%) [1]: 9%
- Population Tubulin-Different-Phenotype (%) [1]: 3%
- Total Cell Count [1]: 199
- Population Apoptotic (%) [2]: 100%
- Population Fragmented Nuclei (%) [2]: 10%
- Population Healthy Nuclei (%) [2]: 75%
- Population Hoechst High Intensity Objects (%) [2]: 0%
- Population Membrane Permeable-Phenotype (%) [2]: 2%
- Population Mitochondria Different-Phenotype (%) [2]: 1%
- Population Mitotic Cells (%) [2]: 0%
- Population Normal (%) [2]: 99%
- Population Pyknosed Nuclei (%) [2]: 13%
- Population Tubulin-Different-Phenotype (%) [2]: 0%
- Total Cell Count [2]: 124
- Population Apoptotic (%) [3]: 77%
- Population Fragmented Nuclei (%) [3]: 28%
- Population Healthy Nuclei (%) [3]: 62%
- Population Hoechst High Intensity Objects (%) [3]: 4%
- Population Membrane Permeable-Phenotype (%) [3]: 7%
- Population Mitochondria Different-Phenotype (%) [3]: 1%
- Population Mitotic Cells (%) [3]: 22%
- Population Normal (%) [3]: 95%
- Population Pyknosed Nuclei (%) [3]: 9%
- Population Tubulin-Different-Phenotype (%) [3]: 2%
- Total Cell Count [3]: 237
- Population Apoptotic (%) [4]: 42%
- Population Fragmented Nuclei (%) [4]: 24%
- Population Healthy Nuclei (%) [4]: 63%
- Population Hoechst High Intensity Objects (%) [4]: 1%
- Population Membrane Permeable-Phenotype (%) [4]: 4%
- Population Mitochondria Different-Phenotype (%) [4]: 8%
- Population Mitotic Cells (%) [4]: 57%
- Population Normal (%) [4]: 98%
- Population Pyknosed Nuclei (%) [4]: 12%
- Total Cell Count [4]: 113
- Population Apoptotic (%) [5]: 100%
- Population Fragmented Nuclei (%) [5]: 28%
- Population Healthy Nuclei (%) [5]: 65%
- Population Hoechst High Intensity Objects (%) [5]: 2%
- Population Membrane Permeable-Phenotype (%) [5]: 5%
- Population Mitochondria Different-Phenotype (%) [5]: 2%
- Population Mitotic Cells (%) [5]: 0%
- Population Normal (%) [5]: 97%
- Population Pyknosed Nuclei (%) [5]: 6%
- Population Tubulin-Different-Phenotype (%) [5]: 3%
- Total Cell Count [5]: 247
- Population Apoptotic (%) [6]: 94%
- Population Fragmented Nuclei (%) [6]: 11%
- Population Healthy Nuclei (%) [6]: 77%
- Population Hoechst High Intensity Objects (%) [6]: 4%
- Population Membrane Permeable-Phenotype (%) [6]: 7%
- Population Mitochondria Different-Phenotype (%) [6]: 5%
- Population Mitotic Cells (%) [6]: 5%
- Population Normal (%) [6]: 95%
- Population Pyknosed Nuclei (%) [6]: 11%
- Population Tubulin-Different-Phenotype (%) [6]: 5%
- Total Cell Count [6]: 178
- Population Apoptotic (%) [7]: 72%
- Population Fragmented Nuclei (%) [7]: 28%
- Population Healthy Nuclei (%) [7]: 58%
- Population Hoechst High Intensity Objects (%) [7]: 4%
- Population Membrane Permeable-Phenotype (%) [7]: 6%
- Population Mitochondria Different-Phenotype (%) [7]: 3%
- Population Mitotic Cells (%) [7]: 27%
- Population Normal (%) [7]: 95%
- Population Pyknosed Nuclei (%) [7]: 13%
- Population Tubulin-Different-Phenotype (%) [7]: 1%
- Total Cell Count [7]: 257
- Population Apoptotic (%) [8]: 66%
- Population Fragmented Nuclei (%) [8]: 21%
- Population Healthy Nuclei (%) [8]: 63%
- Population Hoechst High Intensity Objects (%) [8]: 0%
- Population Membrane Permeable-Phenotype (%) [8]: 4%
- Population Mitochondria Different-Phenotype (%) [8]: 8%
- Population Mitotic Cells (%) [8]: 33%
- Population Normal (%) [8]: 100%
- Population Pyknosed Nuclei (%) [8]: 15%
- Population Tubulin-Different-Phenotype (%) [8]: 2%
- Total Cell Count [8]: 118
- Population Apoptotic (%) [9]: 88%
- Population Fragmented Nuclei (%) [9]: 25%
- Population Healthy Nuclei (%) [9]: 69%
- Population Hoechst High Intensity Objects (%) [9]: 3%
- Population Membrane Permeable-Phenotype (%) [9]: 5%
- Population Mitochondria Different-Phenotype (%) [9]: 3%
- Population Mitotic Cells (%) [9]: 11%
- Population Normal (%) [9]: 96%
- Population Pyknosed Nuclei (%) [9]: 5%
- Population Tubulin-Different-Phenotype (%) [9]: 3%
- Total Cell Count [9]: 338
- Population Apoptotic (%) [10]: 93%
- Population Fragmented Nuclei (%) [10]: 15%
- Population Healthy Nuclei (%) [10]: 71%
- Population Membrane Permeable-Phenotype (%) [10]: 7%
- Population Mitotic Cells (%) [10]: 6%
- Population Pyknosed Nuclei (%) [10]: 13%
- Population Tubulin-Different-Phenotype (%) [10]: 4%
- Total Cell Count [10]: 259
- Population Apoptotic (%) [11]: 74%
- Population Fragmented Nuclei (%) [11]: 25%
- Population Healthy Nuclei (%) [11]: 61%
- Population Hoechst High Intensity Objects (%) [11]: 5%
- Population Membrane Permeable-Phenotype (%) [11]: 5%
- Population Mitochondria Different-Phenotype (%) [11]: 3%
- Population Mitotic Cells (%) [11]: 25%
- Population Normal (%) [11]: 94%
- Population Pyknosed Nuclei (%) [11]: 12%
- Population Tubulin-Different-Phenotype (%) [11]: 5%
- Total Cell Count [11]: 352
- Population Apoptotic (%) [12]: 68%
- Population Fragmented Nuclei (%) [12]: 20%
- Population Healthy Nuclei (%) [12]: 63%
- Population Hoechst High Intensity Objects (%) [12]: 4%
- Population Membrane Permeable-Phenotype (%) [12]: 13%
- Population Mitochondria Different-Phenotype (%) [12]: 8%
- Population Mitotic Cells (%) [12]: 32%
- Population Normal (%) [12]: 95%
- Population Pyknosed Nuclei (%) [12]: 16%
- Population Tubulin-Different-Phenotype (%) [12]: 9%
- Total Cell Count [12]: 160
